The results in this text go back to ChEMBL document CHEMBL4219233, “Discovery and evaluation of nNav1.5 sodium channel blockers with potent cell invasion inhibitory activity in breast cancer cells” (Bioorg Med Chem, 2018).

In data set [1] the target is T1, Sodium channel protein type 5 subunit alpha (Homo sapiens, UniProt Q14524). Description: Reversible inhibition of neonatal Nav1.5 in human MDA-MB-231 cells assessed as reduction in sodium peak current elecited for membrane depolarization from -100 mV to -5 mV by measuring remaining current amplitude at 0.1 to 100 uM at -100 mV holding potential treated for 5 to 10 mins followed by compound washout by whole cell patch clamp method relative to control. On the technique in general: In patch-clamp work, channel activity is measured electrically.
Target sequence in this assay (Q14524 whole entry): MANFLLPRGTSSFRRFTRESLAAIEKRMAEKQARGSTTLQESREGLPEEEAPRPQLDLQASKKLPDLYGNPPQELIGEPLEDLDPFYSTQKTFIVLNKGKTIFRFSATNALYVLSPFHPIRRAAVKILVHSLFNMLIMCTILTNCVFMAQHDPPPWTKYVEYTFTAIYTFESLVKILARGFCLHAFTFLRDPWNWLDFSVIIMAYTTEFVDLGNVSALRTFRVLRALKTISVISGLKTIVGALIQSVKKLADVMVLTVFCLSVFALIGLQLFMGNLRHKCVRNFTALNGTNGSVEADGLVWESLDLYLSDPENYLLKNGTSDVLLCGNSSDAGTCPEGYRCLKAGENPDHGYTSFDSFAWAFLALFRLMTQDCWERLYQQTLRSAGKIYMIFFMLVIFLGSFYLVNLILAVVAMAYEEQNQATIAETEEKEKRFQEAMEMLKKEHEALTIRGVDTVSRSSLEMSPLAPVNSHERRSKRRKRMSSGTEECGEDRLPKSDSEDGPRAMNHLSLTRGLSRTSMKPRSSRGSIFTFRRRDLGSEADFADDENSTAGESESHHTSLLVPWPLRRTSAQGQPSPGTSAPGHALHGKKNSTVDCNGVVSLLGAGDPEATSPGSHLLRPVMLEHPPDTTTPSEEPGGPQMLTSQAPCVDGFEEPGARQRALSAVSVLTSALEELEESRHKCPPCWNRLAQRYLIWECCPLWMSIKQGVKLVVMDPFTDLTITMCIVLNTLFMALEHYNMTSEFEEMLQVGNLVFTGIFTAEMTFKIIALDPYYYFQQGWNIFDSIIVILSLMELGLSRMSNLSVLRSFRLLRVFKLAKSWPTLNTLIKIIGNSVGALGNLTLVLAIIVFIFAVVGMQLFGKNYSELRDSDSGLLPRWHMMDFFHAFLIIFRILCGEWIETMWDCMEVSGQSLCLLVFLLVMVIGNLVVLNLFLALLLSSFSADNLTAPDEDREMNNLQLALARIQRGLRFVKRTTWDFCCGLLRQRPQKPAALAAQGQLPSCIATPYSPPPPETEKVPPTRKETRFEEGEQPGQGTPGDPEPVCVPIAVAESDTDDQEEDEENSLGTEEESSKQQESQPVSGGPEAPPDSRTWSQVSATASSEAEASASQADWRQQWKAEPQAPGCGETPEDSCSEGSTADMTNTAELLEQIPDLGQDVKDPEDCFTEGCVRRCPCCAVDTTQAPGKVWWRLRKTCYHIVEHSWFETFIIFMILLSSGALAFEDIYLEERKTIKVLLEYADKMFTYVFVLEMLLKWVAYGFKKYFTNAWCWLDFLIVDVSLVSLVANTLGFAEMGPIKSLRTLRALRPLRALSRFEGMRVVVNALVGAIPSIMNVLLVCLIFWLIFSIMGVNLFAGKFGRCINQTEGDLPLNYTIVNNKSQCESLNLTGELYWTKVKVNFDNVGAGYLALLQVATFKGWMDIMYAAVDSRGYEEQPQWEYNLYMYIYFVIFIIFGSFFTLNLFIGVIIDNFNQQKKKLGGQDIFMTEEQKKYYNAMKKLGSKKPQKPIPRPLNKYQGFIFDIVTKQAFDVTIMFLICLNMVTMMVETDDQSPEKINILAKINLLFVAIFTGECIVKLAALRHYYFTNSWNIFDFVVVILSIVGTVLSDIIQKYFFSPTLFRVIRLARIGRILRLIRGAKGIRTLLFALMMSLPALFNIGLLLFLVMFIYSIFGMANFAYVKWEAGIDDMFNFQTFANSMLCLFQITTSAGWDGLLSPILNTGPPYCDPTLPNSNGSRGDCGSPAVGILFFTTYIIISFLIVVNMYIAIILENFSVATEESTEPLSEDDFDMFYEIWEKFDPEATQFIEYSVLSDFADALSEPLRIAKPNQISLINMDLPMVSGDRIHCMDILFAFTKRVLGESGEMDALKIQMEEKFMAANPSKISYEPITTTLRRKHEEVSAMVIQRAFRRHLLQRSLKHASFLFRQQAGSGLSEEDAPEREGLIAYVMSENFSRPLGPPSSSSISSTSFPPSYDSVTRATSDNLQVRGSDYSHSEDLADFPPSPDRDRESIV

Data set [2] deals with MDA-MB-231. Description: Anti-invasive activity against human MDA-MB-231 cells at 0.1 uM after 24 hrs by Hema staining based microscopic method relative to control. It is filed as functional. The conditions noted are these: MDA-MB-231, 24 h. In a few lines:
(§1)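 Matrigel-coated transwell invasion chambers are hydrated 2 h at 37 °C, with 5% FBS/DMEM above and 10% FBS/DMEM below as chemoattractant. 4 × 10^4 cells go in the upper chamber. Compound or vehicle (0.2% DMSO in PBS) is added to both chambers. After 24 h at 37 °C, 5% CO2, invaded cells are fixed, Hema-stained and counted in five membrane regions. Counts are normalized to solvent control, mean ± SD.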

Data set [3] concerns the target T1, Sodium channel protein type 5 subunit alpha. Description: Inhibition of neonatal Nav1.5 in human MDA-MB-231 cells assessed as reduction in inward sodium peak current by measuring half activation potential at 10 uM at -100 mV holding potential after 5 to 10 mins by whole cell patch clamp method (reference value: -30.7 +/- 0.9 mV). The class given is cell-based. Particulars: mda-mb-231, 10 µM.
Target sequence in this assay (Q14524 whole entry): as above

Data set [4] deals with MDA-MB-231. Description: Anti-invasive activity against human MDA-MB-231 cells at 1 uM after 24 hrs by Hema staining based microscopic method relative to control. It is filed as functional. Particulars: MDA-MB-231, 24 h. In a few lines:
as §1

The target of data set [5] is T1, Sodium channel protein type 5 subunit alpha. Put plainly: Inhibition of neonatal Nav1.5 in human MDA-MB-231 cells assessed as reduction in inward sodium peak current at 1 uM at -100 mV holding potential after 5 to 10 mins by whole cell patch clamp method relative to control. It is filed as cell-based. The conditions noted are these: MDA-MB-231, human. In short, it runs like this: (§2)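 Whole-cell voltage clamp on MDA-MB-231 cells grown in 5% FBS DMEM, with 60% capacitance and series-resistance compensation and P/2 leak subtraction. Cells were perifused with PSS (mM: NaCl 140, KCl 4, MgCl2 1, CaCl2 2, NaH2PO4 0.33, glucose 11.1, HEPES 10; pH 7.4) with 0.2% DMSO, and compound was applied 5–10 min (final 0.1–100 μM). Peak INa was evoked by 30 ms steps from −100 to −5 mV. Percent block was taken against control, followed by wash-out.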
Target sequence in this assay (Q14524 whole entry): as above

For data set [6] the target is unchanged. Description: Inhibition of neonatal Nav1.5 in human MDA-MB-231 cells assessed as reduction in inward sodium peak current at 100 uM at -100 mV holding potential after 5 to 10 mins by whole cell patch clamp method relative to control. Particulars: MDA-MB-231, human. It is filed as cell-based. In a few lines: as §2
Target sequence in this assay (Q14524 whole entry): as above
Data set [7] shares this target. Description: Inhibition of neonatal Nav1.5 in human MDA-MB-231 cells assessed as reduction in inward sodium peak current by measuring half inactivation potential at 10 uM at -100 mV holding potential after 5 to 10 mins by whole cell patch clamp method (reference value: -66 +/- 2.5 mV). Particulars: mda-mb-231, 10 µM. It is filed as cell-based.
Target sequence in this assay (Q14524 whole entry): as above
For data set [8] the target is unchanged. Put plainly: Inhibition of neonatal Nav1.5 in human MDA-MB-231 cells assessed as reduction in inward sodium peak current at -100 mV holding potential after 5 to 10 mins by whole cell patch clamp method. The class given is cell-based. In a few lines: (§3)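 Whole-cell voltage clamp is used, with capacitance and series resistance compensated 60% and P/2 leak subtraction. Cells are perifused with PSS (mM: NaCl 140, KCl 4, MgCl2 1, CaCl2 2, NaH2PO4 0.33, glucose 11.1, HEPES 10; pH 7.4), with or without compound (final 0.2% DMSO), for 5–10 min. Peak INa is evoked by 30 ms steps from −100 to −5 mV. Percent block is taken from peak current. The concentration-response over 0.1–100 μM is Hill-fitted.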
Target sequence in this assay (Q14524 whole entry, looked up): as the sequence (Q14524 whole entry) above

For data set [9] the target is unchanged. Put plainly: Inhibition of neonatal Nav1.5 in human MDA-MB-231 cells assessed as reduction in inward sodium peak current at 10 uM at -100 mV holding potential after 5 to 10 mins by whole cell patch clamp method relative to control. It is filed as cell-based. The conditions noted are these: MDA-MB-231, human. In a few lines:
as §3
Target sequence in this assay (Q14524 whole entry): as above

Data set [10] in a line: Cytotoxicity against human MDA-MB-231 cells assessed as reduction in cell viability after 24 hrs by MTS assay. The class given is cell-based. In a few lines: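 Cells are seeded at 10^4/well in 5% FBS/DMEM and grown 24 h at 37 °C, 5% CO2. They are then exposed 24 h to 1, 5, 10 or […] μM compound or vehicle (0.25% DMSO in PBS), with 5 wells per concentration. MTS is added for 30 min and absorbance read at 490 nm. The maximum non-toxic concentration is judged against vehicle, mean of five repeats.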
For orientation: Formazan colour is commonly taken as a measure of viable cells.

Data set [11] concerns the target T1, Sodium channel protein type 5 subunit alpha. Put plainly: Inhibition of neonatal Nav1.5 in human MDA-MB-231 cells assessed as reduction in inward sodium peak current by measuring half inactivation potential at 10 uM at -100 mV holding potential after 5 to 10 mins by whole cell patch clamp method (reference value: -71.6 +/- 0.4 mV). The conditions noted are these: mda-mb-231, 10 µM. It is filed as cell-based.

Data set [12] has the same target. Put plainly: Inhibition of neonatal Nav1.5 in human MDA-MB-231 cells assessed as reduction in inward sodium peak current by measuring half activation potential at 10 uM at -100 mV holding potential after 5 to 10 mins by whole cell patch clamp method (reference value: -33 +/- 1.2 mV). Particulars: mda-mb-231, 10 µM. The class given is cell-based.
The target is the same in data set [13]. Description: Irreversible inhibition of neonatal Nav1.5 in human MDA-MB-231 cells assessed as reduction in sodium peak current elecited for membrane depolarization from -100 mV to -5 mV at -100 mV holding potential treated for 5 to 10 mins followed by compound washout by whole cell patch clamp method relative to control. The class given is cell-based. In a few lines: as §2

Data set [14] has as its system MDA-MB-231. The conditions noted are these: Homo sapiens, 30 uM.

With `Fc1ccc(CCCCNCCCN2CCCCC2)cc1`, the Activity in [1] amounted to 17.4%. The compound further came in with an inhibition at 0.1 µM with MDA-MB-231 [2] of 20%. Also, the V1/2 in data set [3] is -36.8 mV; in data set [7] it was -77.5 mV. Moreover, the inhibition at 1 µM with MDA-MB-231 [4] is 28%; in data set [5] it was 25%. The inhibition at 100 µM in data set [6] was > 95%. Moreover, in [8], the IC50 came out at 5.9 µM. Also, in data set [9], the inhibition at 10 µM stood at 60%. In addition, the MNTC at 24 h in data set [10] is > 25 µM.

`CC(C)(C)CCCCNCCCN1CCCCC1`: the inhibition at 10 µM in [9] is 30%. Moreover, in data set [10], the MNTC at 24 h was 10 µM.

For `Fc1ccc(C(CCCNCCCN2CCCCC2)c2ccc(F)cc2)cc1`, the V1/2 in [11] is listed as -88.6 mV; in [12], -34.9 mV. In the data set on MDA-MB-231 [2], this compound returned an inhibition at 0.1 µM of 20%. Further, the figures for the inhibition at 1 µM (in the data set with MDA-MB-231 [4]; in [5]) were 30.3% and 34.9%, respectively. Further, the inhibition at 100 µM in [6] is > 95%. For the same compound, the half-inhibitory concentration (IC50) in [8] was 4.8 µM. Moreover, the “inhibition (INH)” value in data set [13] is given as “Dose-dependent effect”. For the same compound, the inhibition at 10 µM in [9] worked out at 50%. For the same compound, the MNTC at 24 h in [10] amounted to 5 µM.

Turning to `Fc1ccc(C(CCCNCCCc2ccccc2)c2ccc(F)cc2)cc1`, in data set [9], the inhibition at 10 µM turned out to be 30%. In addition, in [10], the MNTC at 24 h stood at 10 µM.

Turning to `Fc1ccc(C(CCCNCCc2ccccc2)c2ccc(F)cc2)cc1`, in data set [9], the inhibition at 10 µM was determined as 30%. Also, the MNTC at 24 h in [10] is 10 µM.

`NC1=N[C@H](O)[C@H]2[C@H]3O[C@]4(O)O[C@@H]([C@@H](O)[C@@]2(N1)[C@@H]4O)[C@]3(O)CO` [TETRODOTOXIN]: the inhibition with MDA-MB-231 [14] was 31.5%. In addition, in [10], the MNTC at 24 h came out at 30 µM.

What is called inhibition is the share of the control response that was lost under treatment. One may read the IC50 as the concentration at which inhibition is half-maximal.
